{"source": "ChEMBL document CHEMBL1151764", "about": "“Search for inhibitors of bacterial and human protein kinases among derivatives of diazepines[1,4] annelated with maleimide and indole cycles” (J Med Chem, 2008)", "key": {"Streptomyces coelicolor [1]": {"test_system": "Streptomyces coelicolor", "experiment": "Inhibition of Ca(2+)/Calmodulin-dependent aph8 phosphorylation in Streptomyces coelicolor cell lysate assessed as [32Pi] incorporation into aph8 at 500 nM by microplate scintillation counter relative to control", "set-up": "scale not given: the % may be the effect or the level left", "how_it_was_run": "(§1)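 Radiometric in vitro assay of actinobacterial protein kinases. Kinases incubated under standard conditions with [γ-³²P]ATP and aphVIII as substrate, with or without modulators or inhibitors. Read-out was incorporation of the γ-phosphoryl residue into aphVIII.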"}, "Streptomyces coelicolor [2]": {"test_system": "Streptomyces coelicolor", "experiment": "Inhibition of aph8-induced kanamycin phosphorylation in Streptomyces coelicolor cell lysate assessed as [32Pi] incorporation into kanamycin at 10 uM by microplate scintillation counter relative to control", "set-up": "scale not given: the % may be the effect or the level left"}, "Streptomyces lividans [3]": {"test_system": "Streptomyces lividans", "experiment": "Inhibition of aph8 positive Streptomyces lividans at 80 uM after 20 hrs by paper disk method", "type": "functional", "settings": "read-out: IZ", "how_it_was_run": "(§2)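 Test culture was Streptomyces lividans carrying plasmid pSU23 with the aphVIII gene, whose kanamycin-inactivating activity depends on Ser/Thr kinase phosphorylation. Paper disks (7 mm) held kanamycin (5 µg/disk) plus test compound at subtoxic amounts, about half the minimal growth-inhibitory dose. Disks went on plates of log-phase cells at 28 °C for 20 h. Read-out was lysis zone diameter.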"}, "Streptomyces lividans [4]": {"test_system": "Streptomyces lividans", "experiment": "Inhibition of aph8 positive Streptomyces lividans at 10 uM after 20 hrs by paper disk method", "type": "functional", "settings": "read-out: IZ", "how_it_was_run": "as §2"}, "Streptomyces lividans [5]": {"test_system": "Streptomyces lividans", "experiment": "Inhibition of aph8 positive Streptomyces lividans at 5 uM after 20 hrs by paper disk method", "type": "functional", "settings": "read-out: IZ", "how_it_was_run": "as §2"}, "Streptomyces lividans [6]": {"test_system": "Streptomyces lividans", "experiment": "Inhibition of aph8 positive Streptomyces lividans at 20 uM after 20 hrs by paper disk method", "type": "functional", "settings": "read-out: IZ", "how_it_was_run": "as §2"}, "Streptomyces lividans [7]": {"test_system": "Streptomyces lividans", "experiment": "Inhibition of aph8 positive Streptomyces lividans at 40 uM after 20 hrs by paper disk method", "type": "functional", "settings": "read-out: IZ", "how_it_was_run": "as §2"}, "[8]": {"target": "T1, Cyclin-dependent kinase 2 (Homo sapiens, UniProt P24941)", "experiment": "Inhibition of human CDK2/CycA"}, "Streptomyces lividans [9]": {"test_system": "Streptomyces lividans", "experiment": "Inhibition of aph8 positive Streptomyces lividans at 50 uM after 20 hrs by paper disk method", "type": "functional", "settings": "read-out: IZ", "how_it_was_run": "as §2"}, "Streptomyces lividans [10]": {"test_system": "Streptomyces lividans", "experiment": "Inhibition of aph8 positive Streptomyces lividans at 25 uM after 20 hrs by paper disk method", "type": "functional", "settings": "read-out: IZ", "how_it_was_run": "as §2"}, "Streptomyces lividans [11]": {"test_system": "Streptomyces lividans", "experiment": "Inhibition of aph8 positive Streptomyces lividans at 200 uM after 20 hrs by paper disk method", "type": "functional", "settings": "read-out: IZ", "how_it_was_run": "as §2"}, "Streptomyces lividans [12]": {"test_system": "Streptomyces lividans", "experiment": "Inhibition of aph8 positive Streptomyces lividans at 400 uM after 20 hrs by paper disk method", "type": "functional", "settings": "read-out: IZ", "how_it_was_run": "as §2"}, "Streptomyces coelicolor [13]": {"test_system": "Streptomyces coelicolor", "experiment": "Inhibition of Ca(2+))/phosphatidylserine/diacylglycerol-dependent aph8 phosphorylation in Streptomyces coelicolor cell lysate assessed as [32Pi] incorporation into aph8 at 500 nM by microplate scintillation counter relative to control", "set-up": "scale not given: the % may be the effect or the level left", "how_it_was_run": "as §1"}, "Streptomyces lividans [14]": {"test_system": "Streptomyces lividans", "experiment": "Inhibition of aph8 positive Streptomyces lividans at 100 uM after 20 hrs by paper disk method", "type": "functional", "settings": "read-out: IZ", "how_it_was_run": "as §2"}, "[15]": {"target": "Proto-oncogene tyrosine-protein kinase Src (Homo sapiens, UniProt P12931)", "sequence (P12931 2-536 limits assumed)": "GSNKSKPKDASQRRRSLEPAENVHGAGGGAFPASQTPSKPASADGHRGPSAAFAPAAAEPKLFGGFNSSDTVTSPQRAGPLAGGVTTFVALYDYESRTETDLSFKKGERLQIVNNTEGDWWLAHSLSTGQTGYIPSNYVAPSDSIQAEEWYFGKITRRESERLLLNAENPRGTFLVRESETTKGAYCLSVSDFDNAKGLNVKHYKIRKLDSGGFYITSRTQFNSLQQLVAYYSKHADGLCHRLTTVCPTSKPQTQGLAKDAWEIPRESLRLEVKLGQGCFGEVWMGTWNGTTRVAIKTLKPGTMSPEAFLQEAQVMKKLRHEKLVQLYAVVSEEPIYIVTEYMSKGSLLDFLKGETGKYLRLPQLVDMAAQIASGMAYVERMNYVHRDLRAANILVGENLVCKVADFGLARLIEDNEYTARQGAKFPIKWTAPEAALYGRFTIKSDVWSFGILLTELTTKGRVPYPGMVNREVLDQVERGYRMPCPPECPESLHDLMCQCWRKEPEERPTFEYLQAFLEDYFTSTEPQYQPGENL", "experiment": "Inhibition of human SRC"}, "[16]": {"target": "Cyclin-dependent kinase 4/cyclin D1 (Homo sapiens, UniProt P11802)", "experiment": "Inhibition of human CDK4/CycD1", "type": "protein-complex assay"}, "[17]": {"target": "Hepatocyte growth factor receptor (Homo sapiens, UniProt P08581)", "sequence (P08581 whole entry)": "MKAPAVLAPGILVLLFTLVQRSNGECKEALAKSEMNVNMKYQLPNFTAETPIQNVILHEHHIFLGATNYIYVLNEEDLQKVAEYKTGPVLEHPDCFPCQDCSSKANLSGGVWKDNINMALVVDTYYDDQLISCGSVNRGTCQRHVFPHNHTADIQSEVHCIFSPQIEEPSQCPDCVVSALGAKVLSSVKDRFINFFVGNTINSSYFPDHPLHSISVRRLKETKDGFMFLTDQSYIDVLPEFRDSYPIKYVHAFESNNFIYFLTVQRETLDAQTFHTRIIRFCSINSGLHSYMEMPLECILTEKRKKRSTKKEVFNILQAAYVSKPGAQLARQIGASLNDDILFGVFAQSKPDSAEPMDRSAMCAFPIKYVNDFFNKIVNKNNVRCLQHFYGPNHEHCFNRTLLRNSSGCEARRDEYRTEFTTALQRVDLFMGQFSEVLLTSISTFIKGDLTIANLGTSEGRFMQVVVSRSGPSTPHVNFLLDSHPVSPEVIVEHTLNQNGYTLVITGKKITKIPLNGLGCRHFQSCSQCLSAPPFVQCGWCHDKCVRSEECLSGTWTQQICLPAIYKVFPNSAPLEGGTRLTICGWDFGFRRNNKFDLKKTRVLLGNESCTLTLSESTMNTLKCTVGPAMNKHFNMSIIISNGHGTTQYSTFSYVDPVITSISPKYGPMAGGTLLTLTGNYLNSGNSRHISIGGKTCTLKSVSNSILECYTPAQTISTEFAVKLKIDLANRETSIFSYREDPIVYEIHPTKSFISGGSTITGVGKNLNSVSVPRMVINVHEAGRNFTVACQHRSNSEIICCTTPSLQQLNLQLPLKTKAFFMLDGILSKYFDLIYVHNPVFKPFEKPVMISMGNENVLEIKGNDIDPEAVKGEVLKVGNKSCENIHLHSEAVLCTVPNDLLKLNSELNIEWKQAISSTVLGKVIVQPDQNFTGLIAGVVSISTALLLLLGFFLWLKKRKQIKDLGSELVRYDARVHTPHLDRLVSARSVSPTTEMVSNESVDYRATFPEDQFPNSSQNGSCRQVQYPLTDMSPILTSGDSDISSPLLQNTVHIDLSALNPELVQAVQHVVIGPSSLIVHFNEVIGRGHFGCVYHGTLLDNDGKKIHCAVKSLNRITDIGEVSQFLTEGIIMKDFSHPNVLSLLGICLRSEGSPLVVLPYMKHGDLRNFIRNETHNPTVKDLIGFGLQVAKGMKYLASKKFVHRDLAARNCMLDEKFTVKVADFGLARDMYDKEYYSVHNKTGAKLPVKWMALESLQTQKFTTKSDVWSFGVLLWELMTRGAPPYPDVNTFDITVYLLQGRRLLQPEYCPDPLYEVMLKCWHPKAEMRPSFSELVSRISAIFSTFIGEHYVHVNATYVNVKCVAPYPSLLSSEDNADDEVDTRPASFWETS", "experiment": "Inhibition of human MET"}, "Insulin receptor": {"target": "Insulin receptor (Homo sapiens, UniProt P06213)", "experiment": "Inhibition of human INSR"}, "[18]": {"target": "Receptor tyrosine-protein kinase erbB-2 (Homo sapiens, UniProt P04626)", "experiment": "Inhibition of human ERBB2"}, "Ephrin type-B receptor 4": {"target": "T2, Ephrin type-B receptor 4 (Homo sapiens, UniProt P54760)", "T2 sequence (P54760 whole entry)": "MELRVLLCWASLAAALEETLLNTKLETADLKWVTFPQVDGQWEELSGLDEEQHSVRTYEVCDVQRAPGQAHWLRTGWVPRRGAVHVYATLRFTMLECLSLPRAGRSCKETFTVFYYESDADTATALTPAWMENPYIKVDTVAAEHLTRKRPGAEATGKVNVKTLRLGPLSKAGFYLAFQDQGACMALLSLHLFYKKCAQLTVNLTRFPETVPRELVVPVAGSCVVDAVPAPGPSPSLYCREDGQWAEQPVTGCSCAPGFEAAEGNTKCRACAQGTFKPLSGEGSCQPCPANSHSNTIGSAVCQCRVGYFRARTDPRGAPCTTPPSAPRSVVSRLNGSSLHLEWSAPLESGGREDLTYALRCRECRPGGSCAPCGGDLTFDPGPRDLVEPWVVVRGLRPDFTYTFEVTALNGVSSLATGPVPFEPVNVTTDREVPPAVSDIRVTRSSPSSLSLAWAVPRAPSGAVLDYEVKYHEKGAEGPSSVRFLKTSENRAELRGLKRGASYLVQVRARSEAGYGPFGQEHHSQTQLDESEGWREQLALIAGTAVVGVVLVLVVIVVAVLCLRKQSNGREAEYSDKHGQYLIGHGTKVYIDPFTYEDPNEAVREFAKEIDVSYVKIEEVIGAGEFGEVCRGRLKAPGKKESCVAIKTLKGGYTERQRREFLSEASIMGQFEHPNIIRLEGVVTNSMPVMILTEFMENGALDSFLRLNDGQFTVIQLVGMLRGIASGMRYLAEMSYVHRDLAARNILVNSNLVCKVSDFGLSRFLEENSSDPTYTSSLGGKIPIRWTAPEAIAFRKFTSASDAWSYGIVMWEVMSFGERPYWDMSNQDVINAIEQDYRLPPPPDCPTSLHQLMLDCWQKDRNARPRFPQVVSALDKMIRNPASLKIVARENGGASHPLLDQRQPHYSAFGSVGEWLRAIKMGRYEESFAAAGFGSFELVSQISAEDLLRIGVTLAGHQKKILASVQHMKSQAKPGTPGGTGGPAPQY", "experiment": "Inhibition of human EPHB4"}, "[19]": {"target": "Serine/threonine-protein kinase B-raf (Homo sapiens, UniProt P15056, V600E)", "experiment": "Inhibition of human B-RAF-V600E mutant"}, "[20]": {"target": "Vascular endothelial growth factor receptor 2 (Homo sapiens, UniProt P35968)", "experiment": "Inhibition of human VEGFR2"}, "[21]": {"target": "Serine/threonine-protein kinase PLK1 (Homo sapiens, UniProt P53350)", "sequence (P53350 whole entry)": "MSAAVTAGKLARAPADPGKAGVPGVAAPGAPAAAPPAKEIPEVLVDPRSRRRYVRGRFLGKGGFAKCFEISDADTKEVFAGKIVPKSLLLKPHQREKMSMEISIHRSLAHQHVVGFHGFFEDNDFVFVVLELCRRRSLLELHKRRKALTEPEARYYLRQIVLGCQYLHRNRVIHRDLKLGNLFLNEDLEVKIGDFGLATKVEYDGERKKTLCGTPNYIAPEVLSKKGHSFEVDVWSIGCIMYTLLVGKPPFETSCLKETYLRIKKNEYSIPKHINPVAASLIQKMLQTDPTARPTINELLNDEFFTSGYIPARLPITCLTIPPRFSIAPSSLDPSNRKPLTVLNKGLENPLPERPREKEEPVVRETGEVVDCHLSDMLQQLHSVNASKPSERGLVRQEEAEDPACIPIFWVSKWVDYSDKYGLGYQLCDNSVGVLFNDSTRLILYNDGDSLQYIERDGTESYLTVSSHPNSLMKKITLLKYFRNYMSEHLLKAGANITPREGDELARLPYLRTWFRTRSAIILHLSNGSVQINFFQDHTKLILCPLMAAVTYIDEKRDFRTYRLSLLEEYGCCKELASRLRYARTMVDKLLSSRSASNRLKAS", "experiment": "Inhibition of human PLK1"}, "Focal adhesion kinase 1": {"target": "Focal adhesion kinase 1 (Homo sapiens, UniProt Q05397)", "experiment": "Inhibition of human FAK"}, "[22]": {"target": "Insulin-like growth factor 1 receptor (Homo sapiens, UniProt P08069)", "sequence (P08069 31-736 limits assumed)": "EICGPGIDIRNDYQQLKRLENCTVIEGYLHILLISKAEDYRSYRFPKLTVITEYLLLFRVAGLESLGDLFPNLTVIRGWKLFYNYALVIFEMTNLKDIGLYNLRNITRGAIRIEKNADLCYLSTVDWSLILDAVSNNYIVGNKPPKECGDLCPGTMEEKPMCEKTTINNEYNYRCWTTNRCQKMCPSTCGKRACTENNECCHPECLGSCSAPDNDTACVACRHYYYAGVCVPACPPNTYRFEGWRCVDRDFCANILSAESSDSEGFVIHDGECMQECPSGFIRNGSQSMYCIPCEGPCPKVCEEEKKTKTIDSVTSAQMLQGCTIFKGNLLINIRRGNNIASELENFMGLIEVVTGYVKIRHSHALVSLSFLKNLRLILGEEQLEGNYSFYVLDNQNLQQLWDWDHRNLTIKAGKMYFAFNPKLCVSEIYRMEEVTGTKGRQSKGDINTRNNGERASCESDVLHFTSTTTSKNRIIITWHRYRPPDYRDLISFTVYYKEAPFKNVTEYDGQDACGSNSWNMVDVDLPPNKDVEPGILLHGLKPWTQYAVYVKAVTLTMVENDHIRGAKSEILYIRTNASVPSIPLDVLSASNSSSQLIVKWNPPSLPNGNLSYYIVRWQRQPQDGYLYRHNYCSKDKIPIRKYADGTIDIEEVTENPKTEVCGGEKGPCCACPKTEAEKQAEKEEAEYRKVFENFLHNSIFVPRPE", "sequence (P08069 741-1367 limits assumed)": "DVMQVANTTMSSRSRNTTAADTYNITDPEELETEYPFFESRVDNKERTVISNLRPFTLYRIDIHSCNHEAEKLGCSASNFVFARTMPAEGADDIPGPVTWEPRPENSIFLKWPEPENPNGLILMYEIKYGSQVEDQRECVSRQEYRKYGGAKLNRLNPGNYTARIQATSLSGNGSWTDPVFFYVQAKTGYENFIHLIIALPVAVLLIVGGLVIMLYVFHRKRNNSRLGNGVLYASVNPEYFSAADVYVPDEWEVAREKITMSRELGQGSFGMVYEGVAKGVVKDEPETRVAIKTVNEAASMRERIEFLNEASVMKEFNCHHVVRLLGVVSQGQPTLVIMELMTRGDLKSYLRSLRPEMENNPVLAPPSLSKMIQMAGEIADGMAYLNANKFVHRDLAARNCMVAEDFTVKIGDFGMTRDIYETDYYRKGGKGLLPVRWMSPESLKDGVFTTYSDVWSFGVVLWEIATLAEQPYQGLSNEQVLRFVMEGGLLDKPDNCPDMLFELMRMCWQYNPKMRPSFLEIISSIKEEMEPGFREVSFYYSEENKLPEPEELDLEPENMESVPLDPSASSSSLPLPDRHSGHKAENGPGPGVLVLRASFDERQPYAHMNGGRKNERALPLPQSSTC", "experiment": "Inhibition of human IGF1R"}, "[23]": {"target": "RAC-alpha serine/threonine-protein kinase (Homo sapiens, UniProt P31749)", "experiment": "Inhibition of human AKT1"}, "[24]": {"target": "Platelet-derived growth factor receptor beta (Homo sapiens, UniProt P09619)", "sequence (P09619 whole entry)": "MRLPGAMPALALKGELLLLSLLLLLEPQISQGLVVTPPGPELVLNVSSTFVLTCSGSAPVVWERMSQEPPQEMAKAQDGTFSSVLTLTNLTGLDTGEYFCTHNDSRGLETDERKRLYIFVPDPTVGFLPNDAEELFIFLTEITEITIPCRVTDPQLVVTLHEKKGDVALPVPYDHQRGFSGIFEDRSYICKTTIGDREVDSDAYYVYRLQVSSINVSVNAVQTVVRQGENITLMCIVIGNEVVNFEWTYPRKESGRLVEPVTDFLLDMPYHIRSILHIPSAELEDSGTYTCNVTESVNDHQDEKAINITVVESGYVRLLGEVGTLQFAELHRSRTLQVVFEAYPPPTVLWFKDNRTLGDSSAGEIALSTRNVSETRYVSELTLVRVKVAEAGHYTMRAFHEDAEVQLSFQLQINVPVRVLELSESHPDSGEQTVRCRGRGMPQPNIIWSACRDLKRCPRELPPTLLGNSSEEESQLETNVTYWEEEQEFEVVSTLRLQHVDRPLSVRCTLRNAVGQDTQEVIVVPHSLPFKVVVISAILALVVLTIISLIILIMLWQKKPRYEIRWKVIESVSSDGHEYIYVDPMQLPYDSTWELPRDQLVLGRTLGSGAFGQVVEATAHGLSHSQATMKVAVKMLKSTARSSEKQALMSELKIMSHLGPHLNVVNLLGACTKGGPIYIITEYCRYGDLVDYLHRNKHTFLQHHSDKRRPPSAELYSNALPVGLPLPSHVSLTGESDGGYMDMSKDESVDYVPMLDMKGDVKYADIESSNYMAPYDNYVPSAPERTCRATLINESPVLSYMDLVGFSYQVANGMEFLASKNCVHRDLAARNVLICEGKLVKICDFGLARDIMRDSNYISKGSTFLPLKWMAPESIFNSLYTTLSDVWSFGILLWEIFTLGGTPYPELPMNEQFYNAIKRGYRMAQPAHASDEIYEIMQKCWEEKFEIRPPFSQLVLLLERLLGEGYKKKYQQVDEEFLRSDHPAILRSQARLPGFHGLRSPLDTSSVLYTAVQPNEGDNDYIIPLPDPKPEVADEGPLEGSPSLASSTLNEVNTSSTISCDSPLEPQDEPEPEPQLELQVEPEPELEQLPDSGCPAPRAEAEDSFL", "experiment": "Inhibition of human PDGFRbeta"}, "[25]": {"target": "T1, Cyclin-dependent kinase 2", "experiment": "Inhibition of human CDK2/Cyc2"}}}
{"smiles": "CN([C@@H](Cc1ccc(OS(=O)(=O)c2cccc3cnccc23)cc1)C(=O)N1CCN(c2ccccc2)CC1)S(=O)(=O)c1cccc2cnccc12", "values": [{"measurement": "Activity", "setting": "Streptomyces coelicolor [1]", "value": 113, "unit": "%"}]}
{"smiles": "CCN(CC)CCCN1C(=O)C2=C(C1=O)n1ccc3cccc(c31)C1Cc3ccccc3N21", "note": "(stereo not drawn)", "values": [{"measurement": "Activity", "setting": "Streptomyces coelicolor [2]", "value": 94, "unit": "%"}, {"measurement": "zone of inhibition at 80 µM", "setting": "Streptomyces lividans [3]", "value": 11, "unit": "mm"}, {"measurement": "zone of inhibition at 10 µM", "setting": "Streptomyces lividans [4]", "value": 0, "unit": "mm"}, {"measurement": "zone of inhibition at 5 µM", "setting": "Streptomyces lividans [5]", "value": 0, "unit": "mm"}, {"measurement": "zone of inhibition at 20 µM", "setting": "Streptomyces lividans [6]", "value": 7.5, "unit": "mm"}, {"measurement": "zone of inhibition at 40 µM", "setting": "Streptomyces lividans [7]", "value": 9, "unit": "mm"}]}
{"smiles": "CCNC(=N)SCCCN1C(=O)C2=C(C1=O)n1ccc3cccc(c31)C1Cc3ccccc3N21", "note": "(stereo not drawn)", "values": [{"measurement": "IC50", "setting": "[8]", "value": 6.8, "unit": "µM"}]}
{"smiles": "CCN(CC)Cc1cn2c3c(cccc13)C1Cc3ccccc3N1C1=C2C(=O)N(C)C1=O", "note": "(stereo not drawn)", "values": [{"measurement": "Activity", "setting": "Streptomyces coelicolor [2]", "value": 93, "unit": "%"}, {"measurement": "zone of inhibition at 50 µM", "setting": "Streptomyces lividans [9]", "value": 0, "unit": "mm"}, {"measurement": "zone of inhibition at 25 µM", "setting": "Streptomyces lividans [10]", "value": 0, "unit": "mm"}, {"measurement": "zone of inhibition at 200 µM", "setting": "Streptomyces lividans [11]", "value": 12, "unit": "mm"}, {"measurement": "zone of inhibition at 400 µM", "setting": "Streptomyces lividans [12]", "value": 14, "unit": "mm"}, {"measurement": "Activity", "setting": "Streptomyces coelicolor [13]", "value": 94, "unit": "%"}, {"measurement": "zone of inhibition at 100 µM", "setting": "Streptomyces lividans [14]", "value": 7.5, "unit": "mm"}]}
{"smiles": "N=C(N)SCCCn1c(=O)c2c(c1=O)n1c3ccccc3cc1c1cccc3ccn2c31", "values": [{"measurement": "IC50", "setting": "[15]", "value": 3.8, "unit": "µM"}, {"measurement": "IC50", "setting": "[16]", "value": 2700, "unit": "nM"}, {"measurement": "IC50", "setting": "[17]", "value": 3.3, "unit": "µM"}, {"measurement": "IC50", "setting": "Insulin receptor", "value": 2600, "unit": "nM"}, {"measurement": "IC50", "setting": "[18]", "value": 7.7, "unit": "µM"}, {"measurement": "IC50", "setting": "Ephrin type-B receptor 4", "value": 2300, "unit": "nM"}, {"measurement": "IC50", "setting": "[19]", "value": 1200, "unit": "nM"}, {"measurement": "IC50", "setting": "[20]", "value": 4.1, "unit": "µM"}, {"measurement": "IC50", "setting": "[8]", "value": 3.6, "unit": "µM"}, {"measurement": "IC50", "setting": "[21]", "value": 9.9, "unit": "µM"}, {"measurement": "IC50", "setting": "Focal adhesion kinase 1", "value": 4.4, "unit": "µM"}, {"measurement": "IC50", "setting": "[22]", "value": 4, "unit": "µM"}, {"measurement": "IC50", "setting": "[23]", "value": 9, "unit": "µM"}, {"measurement": "IC50", "setting": "[24]", "value": 4.2, "unit": "µM"}]}
{"smiles": "N=C(N)SCCCN1C(=O)C2=C(C1=O)n1ccc3cccc(c31)C1Cc3ccccc3N21", "note": "(stereo not drawn)", "values": [{"measurement": "IC50", "setting": "[25]", "value": 4.3, "unit": "µM"}]}
{"smiles": "CN1C(=O)C(c2c[nH]c3ccccc23)=C(c2c[nH]c3ccccc23)C1=O", "values": [{"measurement": "Activity", "setting": "Streptomyces coelicolor [2]", "value": 89, "unit": "%"}, {"measurement": "Activity", "setting": "Streptomyces coelicolor [13]", "value": 206, "unit": "%"}]}
{"smiles": "COc1ccc(S(=O)(=O)Nc2ccccc2CN(C)C/C=C/c2ccc(Cl)cc2)cc1", "values": [{"measurement": "Activity", "setting": "Streptomyces coelicolor [1]", "value": 352, "unit": "%"}]}
